Data as given in ChEMBL document CHEMBL4330127, “Discovery of Novel Pyruvate Dehydrogenase Kinase 4 Inhibitors for Potential Oral Treatment of Metabolic Diseases” (J Med Chem, 2019).
Calls of active or inactive are those of the source. The rule behind the calls is not given here.

Key:
[1] = biological target: UDP-glucuronosyltransferase 2B7 (Homo sapiens, UniProt P16662); assay: Inhibition of UGT2B7 in human liver microsomes assessed as reduction in naloxone 3-glucuronidation by tandem mass spectrometry analysis; format: ADME
Sequence of UDP-glucuronosyltransferase 2B7 (P16662 whole entry): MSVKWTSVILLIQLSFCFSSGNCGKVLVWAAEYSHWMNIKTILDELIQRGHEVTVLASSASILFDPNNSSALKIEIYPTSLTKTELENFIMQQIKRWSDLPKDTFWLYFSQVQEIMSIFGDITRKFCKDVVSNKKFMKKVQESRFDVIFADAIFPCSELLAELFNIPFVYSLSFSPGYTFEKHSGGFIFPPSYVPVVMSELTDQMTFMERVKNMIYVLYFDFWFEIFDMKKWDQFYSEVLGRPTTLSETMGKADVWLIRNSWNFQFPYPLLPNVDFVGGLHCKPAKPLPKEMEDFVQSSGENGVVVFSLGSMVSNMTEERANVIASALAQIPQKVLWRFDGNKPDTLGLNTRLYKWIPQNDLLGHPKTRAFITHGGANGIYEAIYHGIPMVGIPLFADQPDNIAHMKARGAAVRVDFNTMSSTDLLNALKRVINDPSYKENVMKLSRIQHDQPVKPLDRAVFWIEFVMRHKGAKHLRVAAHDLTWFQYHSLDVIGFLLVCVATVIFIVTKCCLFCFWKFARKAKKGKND
Procedure, shortened: (§1)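 Pooled human liver microsomes; test compound at final 0–50 μM in a cocktail incubation with probe substrates: midazolam 1′-hydroxylation (CYP3A), SN-38 glucuronidation (UGT1A1), trifluoperazine N-glucuronidation (UGT1A4), mycophenolic acid glucuronidation (UGT1A9), naloxone 3-glucuronidation (UGT2B7). Metabolites measured by tandem MS; IC50 determined; duplicate.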

Vero = assay: Cytotoxicity against African green monkey Vero cells; format: cell-based; conditions: Chlorocebus sabaeus
HCT-116 [2] = assay: Cell cycle arrest in human HCT116 cells assessed as accumulation at G1/G0 phase at 50 uM after 24 hrs propidium iodide staining based flow cytometry (reference value: 42%); format: functional
Procedure, shortened: (§2)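 HCT116 and RKO cells were treated with compound alone or with oxaliplatin for 24 h before harvest. Cells were stained with propidium iodide, and DNA content was analysed by flow cytometry. Cell-cycle phase populations, including sub-G1, are given as percentages.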

L929 = assay: Cytotoxicity against mouse L929 cells; format: cell-based
Mast cell = assay: Inhibition of degranulation in IgE-labeled bone marrow-derived mast cells (unknown origin) assessed as reduction in beta-hexosaminidase release preincubated for 1 hr followed by HSA stimulation and measured after 15 mins; format: functional, cell-based
[3] = biological target: T1, [Pyruvate dehydrogenase (acetyl-transferring)] kinase isozyme 4, mitochondrial (Homo sapiens, UniProt Q16654); assay: Inhibition of PDK4 (unknown origin) at 10 uM relative to control
T1 sequence (Q16654 whole entry, looked up): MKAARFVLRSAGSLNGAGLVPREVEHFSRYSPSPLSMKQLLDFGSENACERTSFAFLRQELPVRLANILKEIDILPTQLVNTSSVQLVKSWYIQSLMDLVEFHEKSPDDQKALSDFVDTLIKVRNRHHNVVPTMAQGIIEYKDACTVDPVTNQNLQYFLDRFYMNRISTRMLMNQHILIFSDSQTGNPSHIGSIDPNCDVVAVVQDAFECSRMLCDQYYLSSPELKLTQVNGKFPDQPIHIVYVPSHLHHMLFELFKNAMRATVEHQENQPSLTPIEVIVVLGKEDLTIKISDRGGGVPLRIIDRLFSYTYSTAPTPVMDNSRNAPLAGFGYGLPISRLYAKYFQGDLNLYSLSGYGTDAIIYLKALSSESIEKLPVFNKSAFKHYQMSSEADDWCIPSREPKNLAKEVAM

HCT-116 [4] = assay: Cell cycle arrest in human HCT116 cells assessed as accumulation at sub-G1 phase at 25 uM after 24 hrs in presence of oxaliplatin propidium iodide staining based flow cytometry (reference value: 25.1%); format: functional; procedure, shortened: as §2
[5] = Cmax in rat at 10 mg/kg, po; format: ADME, organism-based; set-up: dose 10 mg/kg, route oral; conditions: in vivo
Procedure, shortened: (§3)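 Male rats given a single dose, 5 mg/kg intravenously or 10 mg/kg orally. Plasma PK parameters were reported as mean ± SD: AUCt, AUC∞, Cmax, Tmax, T1/2, CL, Vss and oral bioavailability F.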

HCT-116 [6] = assay: Cell cycle arrest in human HCT116 cells assessed as accumulation at S phase at 50 uM after 24 hrs propidium iodide staining based flow cytometry (reference value: 18%); format: functional; procedure, shortened: as §2
HCT-116 [7] = assay: Induction of apoptosis in human HCT116 cells assessed as early apoptotic cells at 25 uM after 24 hrs by Annexin V/propidium iodide staining based flow cytometry (reference value: 4.36%); format: functional
HCT-116 [8] = assay: Induction of apoptosis in human HCT116 cells assessed as late apoptotic cells at 25 uM after 24 hrs in presence of oxaliplatin by Annexin V/propidium iodide staining based flow cytometry (reference value: 14.2%); format: functional
RKO [9] = assay: Induction of apoptosis in human RKO cells assessed as early apoptotic cells at 50 uM after 24 hrs by Annexin V/propidium iodide staining based flow cytometry (reference value: 9.62%); format: functional
RKO [10] = assay: Cell cycle arrest in human RKO cells assessed as accumulation at G1/G0 phase at 25 uM after 24 hrs propidium iodide staining based flow cytometry (reference value: 39.9%); format: functional; procedure, shortened: as §2
[11] = Tmax in rat at 10 mg/kg, po; format: ADME, organism-based; conditions: in vivo
HCT-116 [12] = assay: Inhibition of colony formation in human HCT116 cells at 10 to 50 […] after 7 days by crystal violet staining based assay; format: functional, cell-based
Procedure, shortened: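 HCT116 and RKO cells seeded in 6-well plates and treated with compound for 7 days. Cells then fixed and stained with crystal violet to score colony formation.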

[13] = biological target: UDP-glucuronosyltransferase 1A4 (Homo sapiens, UniProt P22310); assay: Inhibition of UGT1A4 in human liver microsomes assessed as reduction in trifluoperazine N-glucuronidation by tandem mass spectrometry analysis; format: ADME; procedure, shortened: as §1
Sequence of UDP-glucuronosyltransferase 1A4 (P22310 whole entry): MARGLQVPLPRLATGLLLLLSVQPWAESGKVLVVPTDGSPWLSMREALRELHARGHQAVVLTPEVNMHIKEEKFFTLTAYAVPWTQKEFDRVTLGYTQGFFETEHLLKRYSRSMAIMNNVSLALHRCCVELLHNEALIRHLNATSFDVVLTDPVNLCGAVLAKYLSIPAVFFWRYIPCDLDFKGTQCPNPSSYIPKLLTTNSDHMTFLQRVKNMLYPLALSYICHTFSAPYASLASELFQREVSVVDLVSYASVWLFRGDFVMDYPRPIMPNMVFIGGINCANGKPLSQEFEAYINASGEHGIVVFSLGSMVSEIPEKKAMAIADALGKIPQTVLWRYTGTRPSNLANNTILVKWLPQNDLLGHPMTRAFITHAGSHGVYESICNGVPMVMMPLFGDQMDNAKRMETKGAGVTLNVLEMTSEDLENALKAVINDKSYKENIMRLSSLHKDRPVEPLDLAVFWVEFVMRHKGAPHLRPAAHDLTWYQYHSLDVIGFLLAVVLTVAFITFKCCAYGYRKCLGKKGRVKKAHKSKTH

HCT-116 [14] = assay: Cell cycle arrest in human HCT116 cells assessed as accumulation at G2/M phase at 10 uM after 24 hrs propidium iodide staining based flow cytometry (reference value: 22.2%); format: functional; procedure, shortened: as §2
RKO [15] = assay: Cell cycle arrest in human RKO cells assessed as accumulation at G2/M phase at 50 uM after 24 hrs propidium iodide staining based flow cytometry (reference value: 23.3%); format: functional; procedure, shortened: as §2
HCT-116 [16] = assay: Induction of apoptosis in human HCT116 cells assessed as necrotic cells at 25 uM after 24 hrs by Annexin V/propidium iodide staining based flow cytometry (reference value: 2.92%); format: functional
HCT-116 [17] = assay: Induction of apoptosis in human HCT116 cells assessed as live cells at 25 uM after 24 hrs in presence of oxaliplatin by Annexin V/propidium iodide staining based flow cytometry (reference value: 57.3%); format: functional
RKO [18] = assay: Induction of apoptosis in human RKO cells assessed as live cells at 25 uM after 24 hrs in presence of oxaliplatin by Annexin V/propidium iodide staining based flow cytometry (reference value: 86.4%); format: functional
Cytochrome P450 2C19 = Cytochrome P450 2C19 (Homo sapiens, UniProt P33261); assay: Inhibition of CYP2C19 in human liver microsomes assessed as reduction in omeprazole hydroxylation by tandem mass spectrometry analysis; format: ADME
Sequence of Cytochrome P450 2C19 (P33261 whole entry): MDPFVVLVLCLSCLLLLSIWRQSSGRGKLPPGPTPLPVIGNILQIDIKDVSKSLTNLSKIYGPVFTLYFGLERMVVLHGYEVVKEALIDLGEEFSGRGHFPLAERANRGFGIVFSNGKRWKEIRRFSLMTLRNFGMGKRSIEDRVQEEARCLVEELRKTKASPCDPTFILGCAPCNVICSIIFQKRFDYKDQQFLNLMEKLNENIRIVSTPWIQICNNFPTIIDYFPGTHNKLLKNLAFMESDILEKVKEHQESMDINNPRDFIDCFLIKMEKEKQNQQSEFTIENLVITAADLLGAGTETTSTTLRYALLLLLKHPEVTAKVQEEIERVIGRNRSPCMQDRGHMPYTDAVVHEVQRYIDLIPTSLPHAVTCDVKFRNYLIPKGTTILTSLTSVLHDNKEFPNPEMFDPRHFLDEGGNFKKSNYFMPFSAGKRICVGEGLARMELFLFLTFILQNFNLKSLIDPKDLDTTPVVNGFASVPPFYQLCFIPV
Procedure, shortened: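 Pooled human liver microsomes incubated with compound at 0–50 μM final; CYP probe activities (phenacetin O-deethylation for 1A2, tolbutamide 4-hydroxylation for 2C9, omeprazole hydroxylation for 2C19, dextromethorphan O-demethylation for 2D6) run as a cocktail incubation and quantified by tandem MS; duplicates; IC50 derived.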

RKO [19] = assay: Induction of apoptosis in human RKO cells assessed as increase in cleaved-PARP expression at 10 to 50 uM after 24 hrs by Western blot analysis; format: functional, cell-based
Procedure, shortened: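 HCT116 and RKO cells given a range of compound doses for 24 h; lysates probed by Western blot for apoptosis-related proteins (p53, BAX, BCLxL).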

[20] = biological target: T1, [Pyruvate dehydrogenase (acetyl-transferring)] kinase isozyme 4, mitochondrial; assay: Inhibition of PDK4 in HEK293T cells assessed as reduction in PDHE1alpha phosphorylation at Ser-300 residue by measuring phosphorylated PDHE1alpha level at 10 uM after 24 hrs by Western blot analysis; format: cell-based
Procedure, shortened: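 HEK293T cells grown in high-glucose DMEM with 10% FBS at 37 °C, 5% CO2. Medium renewed after 24 h, then cells exposed to compound for 24 h and lysed. 20 μg protein per lane Western blotted with antibodies to phospho-PDHE1α Ser232, Ser293 and Ser300 and to total PDHE1α. Band intensity quantified relative to control; triplicate.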

[21] = Volume of distribution at steady state in rat at 5 mg/kg, iv; format: ADME, organism-based; conditions: in vivo, read-out: Vdss
CYP3A = CYP3A (Homo sapiens, UniProt P08684+P20815+P24462+Q9HB55); assay: Inhibition of CYP3A in human liver microsomes assessed as reduction in midazolam 1'-hydroxylation by tandem mass spectrometry analysis; format: ADME; conditions: probe midazolam (1'-hydroxylation); procedure, shortened: as §1
HCT-116 [22] = assay: Induction of apoptosis in human HCT116 cells assessed as necrotic cells at 50 uM after 24 hrs by Annexin V/propidium iodide staining based flow cytometry (reference value: 2.92%); format: functional
RKO [23] = assay: Induction of apoptosis in human RKO cells assessed as early apoptotic cells at 25 uM after 24 hrs by Annexin V/propidium iodide staining based flow cytometry (reference value: 9.62%); format: functional
[24] = AUC (0 to infinity) in rat at 5 mg/kg, iv; format: ADME, organism-based; set-up: dose 5 mg/kg, route intravenous, time infinity; conditions: in vivo; procedure, shortened: as §3

In the case of `Cl.O=C1c2ccccc2C(=O)c2c1cccc2-c1cnn(C2CCNCC2)c1`, the IC50 [1] is reported as > 50 µM, the IC50 (Vero) is reported as 36.4 µM and the Activity (HCT-116 [2]) is reported as 11.2%. For the same compound, the IC50 (L929) was 35.8 µM, the inhibition (Mast cell) was “Dose-dependent effect” and the inhibition [3] was 50.1%. The Activity (HCT-116 [4]) was 36%, the Cmax [5] was 565 ng/mL and the Activity (HCT-116 [6]) was 5.3%. For the same compound, the Activity (HCT-116 [7]) was 7.1%, the Activity (HCT-116 [8]) was 21.8% and the Activity (RKO [9]) was 41.4%. The Activity (RKO [10]) was 13.7%, the Tmax [11] was 6 h and the inhibition (HCT-116 [12]) was “Active”. For the same compound, the IC50 [13] was > 50 µM, the Activity (HCT-116 [14]) was 14.9% and the Activity (RKO [15]) was 2.8%. The Activity (HCT-116 [16]) was 19.6%, the Activity (HCT-116 [17]) was 44.6% and the Activity (RKO [18]) was 36.8%. The IC50 (Cytochrome P450 2C19) was 42.4 µM, the Activity (RKO [19]) was “Active” and the fold change (FC) [20] was 0.26. The Vd [21] was 5.52 L/kg, the IC50 (CYP3A) was 36.6 µM and the Activity (HCT-116 [22]) was 20.2%. For the same compound, the Activity (RKO [23]) was 19.3% and the AUC(0-inf) [24] was 7610 ng·h/mL.
